Measurements of several laboratories.
Protocols differ between the studies behind these lines.
Target: Dual specificity tyrosine-phosphorylation-regulated kinase 2 (DYRK2, Homo sapiens, UniProt Q92630)
One construct used (Q92630 1-601): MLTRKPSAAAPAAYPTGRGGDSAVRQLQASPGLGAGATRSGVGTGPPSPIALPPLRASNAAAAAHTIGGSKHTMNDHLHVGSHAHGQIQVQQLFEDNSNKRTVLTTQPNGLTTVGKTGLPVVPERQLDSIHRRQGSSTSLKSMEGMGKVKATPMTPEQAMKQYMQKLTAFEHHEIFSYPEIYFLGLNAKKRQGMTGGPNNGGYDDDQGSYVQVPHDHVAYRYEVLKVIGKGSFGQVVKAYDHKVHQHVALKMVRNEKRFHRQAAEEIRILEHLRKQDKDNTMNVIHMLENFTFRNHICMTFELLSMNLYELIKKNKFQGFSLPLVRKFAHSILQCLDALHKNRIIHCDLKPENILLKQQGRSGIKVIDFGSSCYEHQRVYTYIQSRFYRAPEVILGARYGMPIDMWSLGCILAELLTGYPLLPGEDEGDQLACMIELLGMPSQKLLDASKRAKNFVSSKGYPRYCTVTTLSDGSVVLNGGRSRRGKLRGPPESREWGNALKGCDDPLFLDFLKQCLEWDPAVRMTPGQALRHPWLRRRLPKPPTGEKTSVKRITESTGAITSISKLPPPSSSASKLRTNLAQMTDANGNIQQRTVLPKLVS

Compound | effect on | mode | technique | tested at | endpoint | result
O=C1NC(=O)c2cc(Nc3ccc(F)cc3)c(Nc3ccc(F)cc3)cc21 | cell-free assay |  |  | 0.5 µM | remaining signal | 89.1%
CSc1cccnc1N1CCN(Cc2nc3ccccc3[nH]2)CC1 | cell-free assay |  | competition with immobilised ligand | 1 µM | remaining binding | 81%
CNC(=O)c1cc(Oc2ccc(NC(=O)Nc3ccc(Cl)c(C(F)(F)F)c3)cc2)ccn1 | enzyme activity | inhibitor |  | 0.3 µM | inhibition | -3%
CNCc1ccccc1-c1csc([C@H](C)Nc2nc(C)nc3cc(OC)c(OC)cc23)c1 | cell-free assay |  | competition with immobilised ligand | 1 µM | remaining binding | 96%
CCN(CC)CCNC(=O)c1c(C)[nH]c(/C=C2\C(=O)Nc3ccc(F)cc32)c1C | enzyme activity | inhibitor |  | 10 µM | inhibition | 36%
NS(=O)(=O)c1cc(NC(=O)Cc2ccccc2)ccc1Oc1cccc(Cl)c1 | cell-free assay |  | competition with immobilised ligand | 1 µM | remaining binding | 100%
O=C(O)c1ccc2c(c1)nc(NCCc1cccc(Cl)c1)c1ncncc12 | enzyme activity | inhibitor | radiometric | 1 µM | remaining activity | 76%
CS(=O)(=O)CCNCc1ccc(-c2ccc3ncnc(Nc4ccc(OCc5cccc(F)c5)c(Cl)c4)c3c2)o1 | cell-free assay |  |  | 0.5 µM | remaining signal | 102%
O=C(O)c1ccc2c(c1)nc(NCCc1cccc(Cl)c1)c1ccncc12 | enzyme activity | inhibitor | radiometric | 1 µM | remaining activity | 29%
Cn1cncc1C1=CN(c2ncnc3[nH]cnc23)CCS1 | enzyme activity | inhibitor | radiometric | 50 nM | inhibition | 20.6%
COc1cc(/C=C/C(=O)CC(=O)/C=C/c2ccc(O)c(OC)c2)ccc1O | enzyme activity | inhibitor |  | 1 µM | activity vs control | 5%
O=C(O)c1ccc2c(c1)nc(Nc1ccc3ccccc3c1)c1ncncc12 | enzyme activity | inhibitor | radiometric | 1 µM | remaining activity | 1%
Cc1nc(Cc2cccc(C(F)(F)F)c2)sc1-c1ccc(C(N)=O)nc1 | cell-free assay |  | competition with immobilised ligand | 1 µM | remaining binding | 90%
O=C(O)c1ccc2c(c1)nc(Nc1cccc(F)c1)c1ncncc12 | enzyme activity | inhibitor | radiometric | 1 µM | remaining activity | 33%
Cc1cc(NC(=O)c2cccc(S(F)(F)(F)(F)F)c2)cc(-n2ccn3nc(-c4cccnc4)cc23)c1 | cell-free assay |  | competition with immobilised ligand | 1 µM | remaining binding | 100%
O=C(O)c1ccc2c(c1)nc(NCCc1ccccc1)c1ncncc12 | enzyme activity | inhibitor | radiometric | 1 µM | remaining activity | 45%
CN(C)CC#Cc1ccc(OCCCc2sc(N3CCc4cccc(C(=O)Nc5nc6ccccc6s5)c4C3)nc2C(=O)O)c(F)c1 | cell-free assay |  | competition with immobilised ligand | 1 µM | remaining binding | 100%
O=C(O)c1ccc2c(c1)nc(Nc1ccc(Cl)cc1)c1ncncc12 | enzyme activity | inhibitor | radiometric | 1 µM | remaining activity | 33%
O=C1Nc2ccc(Cl)cc2C1=Cc1cc(Cl)c(O)c(Cl)c1 | cell-free assay |  |  | 0.5 µM | remaining signal | 94%
